Measured values reported in EPA's CvTdb concentration-time database.

Test system: human
Assay: amount in urine after dosing (umol)
Procedure, shortened: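 A PubMed search, classifier screening and manual review identified published in vivo toxicokinetic studies, which together with two structured collections supplied concentration-versus-time and amount-versus-time points. Points were mostly digitised from plot screenshots with WebPlotDigitizer, otherwise copied from tables. Dose, route, subject details and medium were hand-curated from each paper, and sampling and analytical methods are those of the sources, often unreported.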

CC(C)(O)C(=O)O [2-hydroxyisobutyrate]
dosed: methyl tert-butyl ether, oral
Conditions | amount in urine
0 h, 5 mg | 0.0411
6.05 h, 15 mg | 3.18
6.268 h, 5 mg | 1.19
12.12 h, 5 mg | 2.99
12.19 h, 15 mg | 8.45
18.04 h, 15 mg | 10.7
18.39 h, 5 mg | 3.79
24.12 h, 15 mg | 9.14
24.44 h, 5 mg | 3.07
29.96 h, 15 mg | 11.8
30.29 h, 5 mg | 3.64
36.26 h, 15 mg | 9.95
36.46 h, 5 mg | 2.37
42.05 h, 15 mg | 4.96
42.31 h, 5 mg | 1.27
48.24 h, 15 mg | 2.63
48.47 h, 5 mg | 0.849
54.1 h, 15 mg | 3.08
54.53 h, 5 mg | 0.89
59.87 h, 15 mg | 1.63
60.27 h, 5 mg | 0.438
66.05 h, 15 mg | 0.953
66.44 h, 5 mg | 0.123
71.92 h, 15 mg | 0.593
72.6 h, 5 mg | 0.0411
77.99 h, 15 mg | 0.596
83.85 h, 15 mg | 0.357
90.03 h, 15 mg | 0.279
95.89 h, 15 mg | 0.322

inhalation, duration: 4 hr
Conditions | amount in urine
0 h, dosed: methyl tert-butyl ether, 4.5 ppm | 10.8
0.116 h, dosed: methyl tert-butyl ether, 38.7 ppm | 17.8
0.1579 h, dosed: ethyl tert-butyl ether, 40.6 ppm | 13.3
0.2123 h, dosed: ethyl tert-butyl ether, 4.5 ppm | 11.1
6 h, dosed: ethyl tert-butyl ether, 40.6 ppm | 41
6.115 h, dosed: ethyl tert-butyl ether, 4.5 ppm | 19.1
6.219 h, dosed: methyl tert-butyl ether, 38.7 ppm | 71.9
6.261 h, dosed: methyl tert-butyl ether, 4.5 ppm | 20.2
12 h, dosed: ethyl tert-butyl ether, 40.6 ppm | 65.3
12 h, dosed: methyl tert-butyl ether, 4.5 ppm | 26.8
12.13 h, dosed: methyl tert-butyl ether, 38.7 ppm | 147
12.31 h, dosed: ethyl tert-butyl ether, 4.5 ppm | 23.3
18 h, dosed: ethyl tert-butyl ether, 40.6 ppm | 61.2
18.26 h, dosed: methyl tert-butyl ether, 4.5 ppm | 21.8
18.32 h, dosed: ethyl tert-butyl ether, 4.5 ppm | 21.5
18.4 h, dosed: methyl tert-butyl ether, 38.7 ppm | 149
24 h, dosed: ethyl tert-butyl ether, 40.6 ppm | 50.2
24 h, dosed: methyl tert-butyl ether, 4.5 ppm | 24.3
24.14 h, dosed: methyl tert-butyl ether, 38.7 ppm | 134
24.23 h, dosed: ethyl tert-butyl ether, 4.5 ppm | 20.8
30 h, dosed: ethyl tert-butyl ether, 40.6 ppm | 70.5
30.26 h, dosed: methyl tert-butyl ether, 4.5 ppm | 27.8
30.41 h, dosed: ethyl tert-butyl ether, 4.5 ppm | 22.2
30.42 h, dosed: methyl tert-butyl ether, 38.7 ppm | 132
36.1 h, dosed: methyl tert-butyl ether, 4.5 ppm | 18.2
36.14 h, dosed: methyl tert-butyl ether, 38.7 ppm | 85.6
36.21 h, dosed: ethyl tert-butyl ether, 40.6 ppm | 51
36.28 h, dosed: ethyl tert-butyl ether, 4.5 ppm | 14.6
42.16 h, dosed: ethyl tert-butyl ether, 40.6 ppm | 41.8
42.16 h, dosed: methyl tert-butyl ether, 4.5 ppm | 14.4
42.29 h, dosed: methyl tert-butyl ether, 38.7 ppm | 63
42.3 h, dosed: ethyl tert-butyl ether, 4.5 ppm | 13.6
48.13 h, dosed: methyl tert-butyl ether, 38.7 ppm | 41.8
48.16 h, dosed: ethyl tert-butyl ether, 40.6 ppm | 34.3
48.47 h, dosed: ethyl tert-butyl ether, 4.5 ppm | 14.4
54.21 h, dosed: ethyl tert-butyl ether, 40.6 ppm | 30.1
54.31 h, dosed: methyl tert-butyl ether, 38.7 ppm | 48.6
60.15 h, dosed: methyl tert-butyl ether, 38.7 ppm | 33.6
60.16 h, dosed: ethyl tert-butyl ether, 40.6 ppm | 37.6
66.16 h, dosed: ethyl tert-butyl ether, 40.6 ppm | 20.9
66.32 h, dosed: methyl tert-butyl ether, 38.7 ppm | 24
72.06 h, dosed: methyl tert-butyl ether, 38.7 ppm | 17.8
72.16 h, dosed: ethyl tert-butyl ether, 40.6 ppm | 17.5

CC(O)C(C)(C)O (configuration not stated) [2-methyl-2,3-butanediol]
dosed: tert-amyl methyl ether, inhalation, duration: 4 hr
Conditions | amount in urine
0.2902 h, 38.4 ppm | 3.72
6.051 h, 3.8 ppm | 2.15
6.373 h, 38.4 ppm | 16.5
12.12 h, 3.8 ppm | 3.45
12.25 h, 38.4 ppm | 30.5
18.08 h, 3.8 ppm | 2.56
18.3 h, 38.4 ppm | 29.8
24.08 h, 3.8 ppm | 3.27
24.35 h, 38.4 ppm | 31.2
30.04 h, 3.8 ppm | 2.77
30.25 h, 38.4 ppm | 25.2
36.13 h, 3.8 ppm | 2.42
36.31 h, 38.4 ppm | 28.1
42.02 h, 3.8 ppm | 1.67
42.34 h, 38.4 ppm | 17
47.89 h, 3.8 ppm | 2.12
48.2 h, 38.4 ppm | 23.9
54.05 h, 3.8 ppm | 1.93
54.23 h, 38.4 ppm | 14.1
59.94 h, 3.8 ppm | 1.6
60.36 h, 38.4 ppm | 18.1
66.02 h, 3.8 ppm | 1.63
66.19 h, 38.4 ppm | 12.1
71.9 h, 3.8 ppm | 1.44
72.24 h, 38.4 ppm | 11.2
225 s, 3.8 ppm | 0.476

dosed: tert-amyl methyl ether, oral
Conditions | amount in urine
0.2379 h, 5 mg | 0.118
6.002 h, 15 mg | 1.07
6.23 h, 5 mg | 0.379
11.79 h, 15 mg | 1.97
12.07 h, 5 mg | 0.593
17.9 h, 15 mg | 2.14
18.15 h, 5 mg | 0.435
24 h, 15 mg | 2.43
24.24 h, 5 mg | 0.394
29.83 h, 15 mg | 2.27
30.07 h, 5 mg | 0.532
35.87 h, 15 mg | 2.31
36.08 h, 5 mg | 0.4
41.73 h, 15 mg | 1.29
42.17 h, 5 mg | 0.374
47.83 h, 15 mg | 1.66
48.27 h, 5 mg | 0.367
53.95 h, 15 mg | 1.48
54.08 h, 5 mg | 0.38
59.71 h, 15 mg | 1.02
60.18 h, 5 mg | 0.324
65.84 h, 15 mg | 0.758
66.2 h, 5 mg | 0.264
71.94 h, 15 mg | 1.05
72 h, 5 mg | 0.243
77.76 h, 15 mg | 1.07
78.1 h, 5 mg | 0.243
83.97 h, 15 mg | 0.611
84.2 h, 5 mg | 0.244
89.71 h, 15 mg | 0.61
90 h, 5 mg | 0.214
95.84 h, 15 mg | 0.463
96.03 h, 5 mg | 0.188
235 s, 15 mg | 0.223
